Assay results as given in publication PMC9283735 (Clinical and Translational Science, 2022).
Like-named read-outs stand apart in the source and are kept apart here. *1 amine or outer side, *2 acyl side, *3 side chain or, on linkers, in order; H or OH if unused. Where a SMILES comes first, the peptide text is derived from it. Bridges are numbered along the chain shown (N, C = ends). [ ]: non-standard residue; d: D form. The star is where a group is joined. Orn(4R-OH,5R-OCH2CH2NMe3+) = C[N+](C)(C)CCO[C@@H](N[*:3])[C@H](O)C[C@H](N[*:1])C(=O)[*:2]; pTerphenylCO(4''-OnC5H11) = CCCCCOc1ccc(-c2ccc(-c3ccc(C(=O)*)cc3)cc2)cc1; hTyr(3S-OH,4S-OH) = N[C@H](C(=O)O)[C@H](O)[C@@H](O)c1ccc(O)cc1; Pro(3S-OH,4S-Me) = C[C@H]1CN[C@H](C(=O)O)[C@H]1O; Hyp = O=C(O)[C@@H]1C[C@@H](O)CN1

What was measured:
[1] = single i.v. doses of 50, 100, 200 and 400 mg, human plasma; cited from earlier work
[2] = monkeys; cited from earlier work
[3] = rats; cited from earlier work
[4] = Plasma pharmacokinetics after a single s.c. dose; type: in vivo, human; details: 10 mg single s.c. dose, healthy adults; for AUC(0-t): AUC0-last; for AUC(0-t) / Tmax: N = 6; for Tmax: T max
Outline: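 Healthy adults aged 18–45 y were randomized 3:1 to a single s.c. injection of the test compound (100 mg/ml formulation with mannitol) or placebo (5% dextrose). Parameters came from noncompartmental analysis (Lambda Z: adjusted r² ≥0.90, span ≥2.0 half-lives, ≥2 points after Tmax).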

healthy adult subjects [5] = type: in vivo, human
Outline: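 Unsolicited AEs (volunteered, not pre-specified) were recorded from dosing to final follow-up (day 30), graded 1–3, judged related or unrelated by the study physician, and coded with MedDRA 23.1. Clinical evaluation included ECGs, physical examinations and vital signs on select days. Laboratory tests covered hematology, coagulation, blood chemistry and dipstick urinalysis, run on samples taken after a fast of at least 8 h.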

healthy adult subjects [6] = experiment: Solicited local reactogenicity symptoms; type: in vivo, human; details: 1 mg or 10 mg single s.c. dose
Outline: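 The injection site was evaluated from dosing to day 30: in-unit confinement for 7 days, then follow-up on days 14, 21 and 30 (±1 day). Solicited local symptoms were pain, tenderness, pruritus, ecchymosis, induration/swelling, erythema, nodule and ulceration, each graded mild (1), moderate (2) or severe (3). Subjects were randomized 3:1 to test compound or 5% dextrose placebo. Proportions carry Wilson-score 95% CIs.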

[7] = human, plasma, sc, 10 mg, geometric mean, NCA
[8] = human, plasma, sc, 10 mg, median, NCA
[9] = cohort 1 (1 mg s.c.), of 3 who received rezafungin
[10] = cohort 2 (10 mg s.c.), of 6 who received rezafungin

Structure (SMILES): CCCCCOc1ccc(-c2ccc(-c3ccc(C(=O)N[C@H]4C[C@@H](O)[C@@H](OCC[N+](C)(C)C)NC(=O)[C@@H]5[C@@H](O)[C@@H](C)CN5C(=O)[C@H]([C@@H](C)O)NC(=O)[C@H]([C@H](O)[C@@H](O)c5ccc(O)cc5)NC(=O)[C@@H]5C[C@@H](O)CN5C(=O)[C@H]([C@@H](C)O)NC4=O)cc3)cc2)cc1 [rezafungin] ({pTerphenylCO(4''-OnC5H11)}-[Orn(4R-OH,5R-OCH2CH2NMe3+)]T[Hyp][hTyr(3S-OH,4S-OH)]T[Pro(3S-OH,4S-Me)]; lactam 1-C)
- T max after start of infusion [1]: ~ 1 h
- Total body clearance [1]: ~ 0.2 L/h
- bioavailability of s.c. formulation [2]: ≤ 80%
- bioavailability of s.c. formulation [3]: ≤ 80%
- exposure period [4]: ~1 month
- t 1/2, geometric mean ([4]; plasma, NCA, geometric mean, N = 5): 186.2 h
- AUC0-inf, maximum ([4]; plasma, NCA, maximum, N = 5): 53,200 ng*h/ml
- CL/F, maximum ([4]; plasma, NCA, maximum, N = 5): 0.344 L/h
- V z/F, maximum ([4]; plasma, NCA, maximum, N = 5): 95.6 L
- t 1/2, maximum ([4]; plasma, NCA, maximum, N = 5): 219 h
- CL/F, minimum ([4]; plasma, NCA, minimum, N = 5): 0.188 L/h
- V z/F, minimum ([4]; plasma, NCA, minimum, N = 5): 38.0 L
- t 1/2, minimum ([4]; plasma, NCA, minimum, N = 5): 140 h
- AUC(0-t) [4, 7]: 32800 ng·h/mL
- AUC(0-t) [4, 8]: 32000 ng·h/mL
- CL/F ([4]; human, plasma, sc, 10 mg, CL/F (apparent clearance), mean, NCA, N = 5): 4.35 mL/min
- CL/F ([4]; human, plasma, sc, 10 mg, CL/F, geometric mean, NCA, N = 5): 4.25 mL/min
- CL/F ([4]; human, plasma, sc, 10 mg, CL/F, median, NCA, N = 5): 4.5 mL/min
- Tmax [4, 7]: 112 h
- Tmax ([4]; human, plasma, sc, 10 mg, mean, NCA): 120 h
- Tmax [4, 8]: 144 h
- half-life ([4]; human, plasma, sc, 10 mg, t 1/2, median, NCA, median, N = 5): 193 h
- severe bradycardia, subjects (healthy adult subjects [5]; cohort 1 (1 mg s.c.), asymptomatic, determined not rezafungin-related): single subject
- sinus bradycardia (unsolicited AE), % of subjects (healthy adult subjects [5]; [9]): 67%
- sinus bradycardia (unsolicited AE), subjects (healthy adult subjects [5]; [9]): 2
- unsolicited AEs deemed related to rezafungin, number of subjects (healthy adult subjects [5]; cohort 2 (10 mg s.c.)): three
- unsolicited AEs deemed related to rezafungin, number of AEs (healthy adult subjects [5]; cohort 2 (10 mg s.c.), all mild): Five
- increased alanine aminotransferase (unsolicited AE), % of subjects (healthy adult subjects [5]; [10]): 33%
- increased alanine aminotransferase (unsolicited AE), subjects (healthy adult subjects [5]; [10]): 2
- intensity of solicited reactogenicity symptoms (healthy adult subjects [6]): mild to moderate
